Results: ChEMBL document CHEMBL1649109, “Antiparasitic activities and toxicities of individual enantiomers of the 8-aminoquinoline 8-[(4-amino-1-methylbutyl)amino]-6-methoxy-4-methyl-5-[3,4-dichlorophenoxy]quinoline succinate” (Antimicrob Agents Chemother, 2008)
The source made the active and inactive calls. No cut-off for these calls is given here.

What was measured:
Canis familiaris [1] = assay: Toxicity in Beagle dog assessed as methemoglobin level at 5.3 mg/kg/day, po after 2 weeks; format: organism-based, Canis lupus familiaris; set-up: route oral; conditions: in vivo, 336 h
Procedure, shortened: (§1)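 Male beagles aged 8–9 months (n = 2) received oral primaquine diphosphate as bulk drug in gelatin capsules on days 1–4 (0.0116 mmol/kg/day as base), dosed by day-1 body weight. Jugular or cephalic blood was drawn before dosing on days 1, 2 and 4, then on days 5, 7, 9, 11, 15, 18, 21, 25 and 29. Methemoglobin was measured by co-oximeter absorbance at four wavelengths.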

Pneumocystis carinii [2] = assay: Antimicrobial activity against Pneumocystis carinii infected BALB/c mouse at 2 mg/kg/day, po after 21 days administered 4 weeks postinfection by Giemsa staining method; format: functional, organism-based
Pneumocystis carinii [3] = assay: Antimicrobial activity against Pneumocystis carinii infected BALB/c mouse at 2 mg/kg/day, po after 21 days administered 4 weeks postinfection by methenamine silver nitrate staining method; format: functional, organism-based
Canis familiaris [4] = assay: Toxicity in Beagle dog assessed as increase in methemoglobin level at 5.3 mg/kg/day, po measured on day 5; format: organism-based, Canis lupus familiaris; set-up: route oral; conditions: in vivo; procedure, shortened: as §1
Leishmania donovani [5] = assay: Antileishmanial activity against Leishmania donovani HU3 infected in mouse; format: functional
Procedure, shortened: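 L. donovani HU3 amastigotes, 1 × 10^7 given IV to mice. From day 7 post-infection, dosed orally once daily for 5 days in 0.25% methylcellulose-10% ethanol; reference stibogluconate given SC. Mice killed at day 14 post-infection. Parasite burden counted on liver impression smears against untreated controls. ED50 from linear regression, with 95% confidence limits.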

Leishmania donovani [6] = assay: Antileishmanial activity against Leishmania donovani HU3 infected in mouse assessed as inhibition of parasite burden at 5 mg/kg/day, sc for 5 days administered 7 days post-infection measured 14 days post-infection; format: functional, organism-based
Procedure, shortened: (§2)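 Mice infected intravenously with 1 × 10^7 L. donovani (MHOM/ET/67/HU3) amastigotes. Starting 7 days post-infection, sodium stibogluconate was given subcutaneously once daily for 5 days, with doses expressed as SbV. Mice were killed 14 days post-infection. Parasite burdens were counted on liver impression smears and compared with an untreated control group. ED50 was obtained by linear regression.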

Leishmania donovani [7] = assay: Antileishmanial activity against Leishmania donovani HU3 infected in mouse assessed as inhibition of parasite burden at 45 mg/kg/day, sc for 5 days administered 7 days post-infection measured 14 days post-infection; format: functional, organism-based; procedure, shortened: as §2
Leishmania donovani [8] = assay: Antileishmanial activity against Leishmania donovani HU3 infected in mouse assessed as inhibition of parasite burden administered subcutaneously once daily for 5 days after 7 days post-infection measured 14 days post-infection; format: functional, organism-based; procedure, shortened: as §2
Leishmania donovani [9] = assay: Antileishmanial activity against Leishmania donovani HU3 infected in mouse assessed as inhibition of parasite burden at 15 mg/kg/day, sc for 5 days administered 7 days post-infection measured 14 days post-infection; format: functional, organism-based; procedure, shortened: as §2

Which Activity (Canis familiaris [1]) does the source give for COc1cc(NC(C)CCCN)c2ncccc2c1 (stereo unspecified) [PRIMAQUINE] here?
Its Activity is “Non-toxic”.

And the Activity (Pneumocystis carinii [2])?
The Activity was “inactive”.

What about the Activity (Pneumocystis carinii [3]) of the same molecule?
The Activity was “inactive”.

And the Activity (Canis familiaris [4])?
Its Activity is “Toxic”.

Which ED90 (Leishmania donovani [5]) does the source give for CCN(CC)CCCCCCNc1cc(OC)cc2c(C)ccnc12 [SITAMAQUINE] here?
The ED90 was 4.14 mg/kg.

What about the ED50 (Leishmania donovani [5]; Leishmania donovani, HU3) of the same molecule?
Its ED50 is 1.55 mg/kg.

Sodium stibogluconate was tested. Which inhibition (Leishmania donovani [6]) did it give?
Its inhibition is 13.8%.

What about the inhibition (Leishmania donovani [7]) of the same molecule?
The inhibition was 99.3%.

And the ED50 (Leishmania donovani [8])?
Its ED50 is 27.7 mg/kg.

And the ED90 (Leishmania donovani [8])?
Its ED90 is over 45 mg/kg.

What about the inhibition (Leishmania donovani [9]) of the same molecule?
Its inhibition is 59.4%.
